Experimental findings from ChEMBL document CHEMBL1212827, “Unnatural amino acid side chains as S1, S1', and S2' probes yield cationic antimicrobial peptides with stability toward chymotryptic degradation” (J Med Chem, 2010) are described below.

Data set [1] in a line: Stability of the compound in 0.1 M NH4HCO3 buffer at pH 8.2 assessed as half life in presence of chymotrypsin. As to conditions: for half-life: chymotrypsin in NH4HCO3 buffer; for t1/2: isolated protein. The data set is classed as physicochemical. A digest of the protocol: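 Peptide 1 mg/mL stock; chymotrypsin 1 mg per 50 mL buffer; both diluted tenfold into 0.1 M NH4HCO3 pH 8.2 and incubated at 37 °C. Aliquots quenched with water/acetonitrile 60/40 containing 0.5% TFA and run on RP-HPLC. Half-life calculated from 214 nm peak areas over the first 5 h. Under 10% degradation at 24 h counted as stable. Enzyme-free samples at 0 and 24 h served as controls.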

The next data set has as its system Escherichia coli. Kind of data set: Antibacterial activity against Escherichia coli ATCC 25922. The data set is classed as functional.
For data set [2], the system named is Staphylococcus aureus. Kind of data set: Antibacterial activity against methicillin-resistant Staphylococcus aureus ATCC 33591. Format: functional.
For data set [3], the system named is Staphylococcus aureus. Kind of data set: Antibacterial activity against Staphylococcus aureus ATCC 25923. The data set is classed as functional.
The nature of data set [4]: Toxicity in human RBC assessed as hemolysis at 1 mM after 30 mins relative to control. As to conditions: red blood cells (RBC), read-out: Activity. Format: cell-based, Erythrocyte. A digest of the protocol: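 Fresh heparinized human erythrocytes, washed in normal saline. Peptides at 25–1000 μg/mL with 1% v/v final erythrocytes, 30 min at 37 °C with agitation. Supernatant OD read at 405 nm. Saline served as 0% and 1% Triton X as 100% hemolysis; percent lysis taken relative to their difference.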

Data set [5] is described as follows: Binding affinity to chymotrypsin by isothermal titration […]. Summed up: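 Isothermal titration calorimetry at 25 °C in 0.1 M NH4HCO3 pH 8.2. Peptide (2.1 mM in syringe) injected in 20 aliquots of 5 μL into stirred (150 rpm) chymotrypsin (0.1 mM), 400 s between injections. First injection point discarded. KD fitted from heats of interaction.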
(In general: ITC needs no label: the signal is the heat of the interaction.)

Converted amounts (≈) assume the structure as drawn. Non-standard residues stand in square brackets, D forms with d. Residues, ends and D or L forms follow the SMILES beside them. *: point of attachment. Phe(4-guanidino) = N=C(N)Nc1ccc(C[C@H](N)C(=O)O)cc1; Bip = N[C@@H](Cc1ccc(-c2ccccc2)cc1)C(=O)O; Dip = N[C@H](C(=O)O)C(c1ccccc1)c1ccccc1; Phe(4-NH2) = Nc1ccc(C[C@H](N)C(=O)O)cc1; hArg = N=C(N)NCCCC[C@H](N)C(=O)O; Agp = N=C(N)NC[C@H](N)C(=O)O; NHPhenethyl = c1ccc(CCN*)cc1; Orn = NCCC[C@H](N)C(=O)O; NHBn = c1ccc(CN*)cc1 Where only a bound is given, the exact number is not on record here.

The half-life is how long it takes for the measured level to halve. Usually MIC stands for the smallest concentration in the dilution series that meets the test's criterion for growth inhibition. Higher therefore signals weaker potency. For the compound `N=C(N)NCCC[C@H](NC(=O)[C@@H](N)CCCNC(=N)N)C(=O)N[C@@H](Cc1c[nH]c2ccccc12)C(=O)NCc1ccccc1` (H-Arg-Arg-Trp-NHBn), the half-life in data set [1] is 7 h. In the data set with Escherichia coli, this compound had an Activity greater than 200 µM. Moreover, the MIC is 26 µM (≈ 15.7 µg/mL) with Staphylococcus aureus [2] and 79 µM (≈ 47.9 µg/mL) in the data set on Staphylococcus aureus [3].
The like results for `N=C(N)NCCC[C@H](NC(=O)[C@H](Cc1ccccc1)NC(=O)[C@@H](N)CCCNC(=N)N)C(=O)NCc1ccccc1` (H-Arg-Phe-Arg-NHBn) were, in that order, 3 h, greater than 200 µM, 83 µM (≈ 47 µg/mL) and 165 µM (≈ 93.5 µg/mL).
`NC(=O)[C@H](CCCN=C(N)N)NC(=O)[C@H](Cc1c[nH]c2ccccc12)NC(=O)[C@@H](N)CCCN=C(N)N` (H-Arg-Trp-Arg-NH2): the hemolysis at 0.5 h, 1000 µM in data set [4] is greater than 134%. Besides, the half-life in data set [1] was 5 h. In addition, in the data set on Escherichia coli, the Activity was greater than 200 µM. The minimum inhibitory concentration (MIC) in the data set on Staphylococcus aureus [2] and with Staphylococcus aureus [3] was greater than 200 µM each time.
As for `N=C(N)NCCC[C@H](NC(=O)[C@H](Cc1c[nH]c2ccccc12)NC(=O)[C@@H](N)CCCNC(=N)N)C(=O)NCc1ccccc1` (H-Arg-Trp-Arg-NHBn), the hemolysis at 0.5 h, 1000 µM in data set [4] was greater than 5%. In addition, in data set [1], the half-life is 2 h. For the same compound, in the data set with Escherichia coli, the Activity was greater than 200 µM. In addition, the MIC in the data set on Staphylococcus aureus [2] stood at 132 µM (≈ 80 µg/mL); against Staphylococcus aureus [3], 79 µM (≈ 47.9 µg/mL).
`N=C(N)NCCC[C@H](NC(=O)[C@H](Cc1c[nH]c2ccccc12)NC(=O)[C@@H](N)CCCNC(=N)N)C(=O)NCCc1ccccc1` (H-Arg-Trp-Arg-NHPhenethyl): the half-life in data set [1] was 0.5 h. In addition, the Activity in the data set on Escherichia coli was greater than 200 µM. Moreover, the MIC against Staphylococcus aureus [2] is 26 µM (≈ 16.1 µg/mL); against Staphylococcus aureus [3] it was 52 µM (≈ 32.2 µg/mL).
Regarding `N=C(N)NCCC[C@H](N)C(=O)N[C@@H](Cc1c[nH]c2ccccc12)C(=O)N[C@@H](CCCCN)C(=O)NCc1ccccc1` (H-Arg-Trp-Lys-NHBn), the half-life in data set [1] was 4 h. This compound also displayed an Activity with Escherichia coli greater than 200 µM. Also, the values for the minimum inhibitory concentration (MIC) in the data set with Staphylococcus aureus [2] and in the data set on Staphylococcus aureus [3] were 54 µM (≈ 31.2 µg/mL) and 163 µM (≈ 94.2 µg/mL), respectively.
For orientation: Kd means a measure of binding affinity in units of concentration. A low value points to a tighter complex. `N=C(N)NCCC[C@H](N)C(=O)N[C@@H](Cc1c[nH]c2ccccc12)C(=O)N[C@@H](CNC(=N)N)C(=O)NCc1ccccc1` (H-Arg-Trp-[Agp]-NHBn): in data set [4], the hemolysis at 0.5 h, 1000 µM was greater than 2%. The t1/2 result in data set [1] is given as “Stable”. In addition, the Activity with Escherichia coli is greater than 200 µM. Also, the results for the MIC with Staphylococcus aureus [2] and against Staphylococcus aureus [3] were 16 µM (≈ 9.24 µg/mL) and 54 µM (≈ 31.2 µg/mL), respectively. Also, in data set [5], the Kd is 61.1 µM.
Take `N=C(N)NCCC[C@H](N)C(=O)N[C@@H](Cc1c[nH]c2ccccc12)C(=O)N[C@@H](CCCN)C(=O)NCc1ccccc1` (H-Arg-Trp-[Orn]-NHBn): the hemolysis at 0.5 h, 1000 µM in data set [4] was greater than 1%. In data set [1], the half-life was 20 h. Moreover, in the data set on Escherichia coli, the Activity is greater than 200 µM. Moreover, the MIC was determined as 55 µM (≈ 31 µg/mL) in the data set on Staphylococcus aureus [2] and 110 µM (≈ 62 µg/mL) with Staphylococcus aureus [3].
As for `N=C(N)NCCC[C@H](N)C(=O)N[C@@H](Cc1c[nH]c2ccccc12)C(=O)N[C@@H](Cc1ccc(N)cc1)C(=O)NCc1ccccc1` (H-Arg-Trp-[Phe(4-NH2)]-NHBn), in data set [4], the hemolysis at 0.5 h, 1000 µM is greater than 5%. Moreover, the t1/2 result in data set [1] is “Stable”. Besides, in the data set on Escherichia coli, the Activity was greater than 200 µM. For the same compound, the MIC against Staphylococcus aureus [2] was 79 µM (≈ 48.3 µg/mL); with Staphylococcus aureus [3] it was 157 µM (≈ 96 µg/mL).
As to `N=C(N)NCCC[C@H](N)C(=O)N[C@@H](Cc1c[nH]c2ccccc12)C(=O)N[C@@H](Cc1ccc(NC(=N)N)cc1)C(=O)NCc1ccccc1` (H-Arg-Trp-[Phe(4-guanidino)]-NHBn), in data set [1], the half-life was 4 h. In addition, the Activity with Escherichia coli was greater than 200 µM. In addition, the MIC against Staphylococcus aureus [2] amounted to 10 µM (≈ 6.54 µg/mL); in the data set with Staphylococcus aureus [3], 50 µM (≈ 32.7 µg/mL).
Regarding `N=C(N)NCCCC[C@H](NC(=O)[C@H](Cc1c[nH]c2ccccc12)NC(=O)[C@@H](N)CCCNC(=N)N)C(=O)NCc1ccccc1` (H-Arg-Trp-[hArg]-NHBn), in data set [1], the half-life was 1 h. The same compound showed an Activity in the data set on Escherichia coli greater than 200 µM. The MIC against Staphylococcus aureus [2] came to 52 µM (≈ 32.2 µg/mL); with Staphylococcus aureus [3], 78 µM (≈ 48.3 µg/mL).
On to `N=C(N)NCCC[C@H](NC(=O)[C@H](Cc1ccc(-c2ccccc2)cc1)NC(=O)[C@@H](N)CCCNC(=N)N)C(=O)NCc1ccccc1` (H-Arg-[Bip]-Arg-NHBn), for which, in data set [4], the hemolysis at 0.5 h, 1000 µM is greater than 5%. In data set [1], the t1/2 entry is “Stable”. In the data set with Escherichia coli, this compound showed an Activity greater than 200 µM. In addition, the minimal inhibitory concentration (MIC) was 15 µM (≈ 9.64 µg/mL) in the data set on Staphylococcus aureus [2] and 10 µM (≈ 6.43 µg/mL) against Staphylococcus aureus [3]. In data set [5], this compound registered a Kd of 18.4 µM.
In the case of `N=C(N)NCCC[C@H](NC(=O)[C@@H](NC(=O)[C@@H](N)CCCNC(=N)N)C(c1ccccc1)c1ccccc1)C(=O)NCc1ccccc1` (H-Arg-[Dip]-Arg-NHBn), the hemolysis at 0.5 h, 1000 µM in data set [4] was greater than 10%. Besides, in data set [1], the t1/2 result was “Stable”. In addition, the Activity with Escherichia coli was greater than 200 µM. The minimal inhibitory concentration (MIC) against Staphylococcus aureus [2] turned out to be 10 µM (≈ 6.43 µg/mL); in the data set on Staphylococcus aureus [3], 25 µM (≈ 16.1 µg/mL).
Take `N=C(N)NCCC[C@H](N)C(=O)N[C@@H](Cc1ccc(N)cc1)C(=O)N[C@@H](Cc1c[nH]c2ccccc12)C(=O)NCc1ccccc1` (H-Arg-[Phe(4-NH2)]-Trp-NHBn): in data set [1], the half-life is 17 h. The compound further displayed an Activity with Escherichia coli greater than 200 µM. Moreover, the minimal inhibitory concentration (MIC) against Staphylococcus aureus [2] worked out at 79 µM (≈ 48.3 µg/mL); with Staphylococcus aureus [3], 157 µM (≈ 96 µg/mL).
Turning to `N=C(N)NCCC[C@H](N)C(=O)N[C@@H](Cc1ccc(NC(=N)N)cc1)C(=O)N[C@@H](Cc1c[nH]c2ccccc12)C(=O)NCc1ccccc1` (H-Arg-[Phe(4-guanidino)]-Trp-NHBn), in data set [4], the hemolysis at 0.5 h, 1000 µM was greater than 2%. Besides, the t1/2 entry in data set [1] was “Stable”. In the data set with Escherichia coli, this compound gave an Activity greater than 200 µM. Further, the MIC against Staphylococcus aureus [2] was determined as 15 µM (≈ 9.81 µg/mL); against Staphylococcus aureus [3], 50 µM (≈ 32.7 µg/mL).
